Type in all cases: functional
Assay [1] concerns Biomphalaria peregrina. Kind of assay: Molluscicidal activity against Biomphalaria peregrina assessed as mortality at 5 ppm after 24 hrs. An outline of the steps: (§1)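 WHO protocol on adult snails, seven per beaker, each concentration in triplicate. Test solutions in water with MeOH ≤5% v/v; same-volume solvent controls. After 24 h exposure, snails were rinsed in dechlorinated tap water and kept 24 h to recover in dechlorinated tap water with lettuce leaves. Percent mortality was then recorded at the stated ppm.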

Assay [2] has as its system Biomphalaria peregrina. Kind of assay: Molluscicidal activity against Biomphalaria peregrina assessed as mortality at 1 ppm after 24 hrs. The essentials: as §1
The subject of assay [3] is Biomphalaria peregrina. Nature of the assay: Molluscicidal activity against Biomphalaria peregrina assessed as mortality at 0.5 ppm after 24 hrs. The essentials:
as §1

Assay [4] deals with Biomphalaria peregrina. Nature of the assay: Molluscicidal activity against Biomphalaria peregrina after 24 hrs. The settings on record: for LC50: Biomphalaria peregrina, 24 h, read-out: LD50 (the source's name). The essentials: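 Adult snails (seven per concentration, triplicate) exposed 24 h to test solutions in water with MeOH ≤5% v/v, per the WHO protocol. Snails were then washed and held 24 h in dechlorinated tap water with lettuce leaves before mortality was scored. Solvent-only negative control; 10 ppm CuSO₄ positive control.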

In assay [5] the test system is Biomphalaria peregrina. Nature of the assay: Molluscicidal activity against Biomphalaria peregrina assessed as mortality at 10 ppm after 24 hrs. An outline of the steps:
as §1

The subject of assay [6] is Biomphalaria pfeifferi. Kind of assay: Molluscicidal activity against Biomphalaria pfeifferi. The note with it: read-out: LD50 (the source's name).
Assay [7] deals with Biomphalaria alexandrina. Nature of the assay: Molluscicidal activity against Biomphalaria alexandrina. The note with it: read-out: LD50 (the source's name).
Assay [8] has as its system Oncomelania hupensis. Kind of assay: Molluscicidal activity against Oncomelania hupensis. The note with it: read-out: LD50 (the source's name).
In assay [9] the test system is Biomphalaria peregrina. Kind of assay: Molluscicidal activity against Biomphalaria peregrina assessed as mortality at 40 ppm after 24 hrs. The essentials:
as §1

Assay [10] relates to Biomphalaria peregrina. Nature of the assay: Molluscicidal activity against Biomphalaria peregrina assessed as mortality at 20 ppm after 24 hrs. The essentials:
as §1

Regarding `CCCC(=O)C1=C(O)C(C)(CC=C(C)C)C(O)=C(Cc2c(OC)cc(O)c(C(=O)CCC)c2O)C1=O` (stereo unspecified), the Activity is 95% in assay [1], 10% in [2] and 0% in assay [3]. The compound further showed an LD90 in assay [4] of 9 µM. Besides, the LC50 in assay [4] worked out at 5.8 µM.
Turning to `CC/C=C(\OC(C)=O)C1=C(OC(C)=O)C(C)(CC=C(C)C)C(OC(C)=O)=C(Cc2c(OC)cc(OC(C)=O)c(C(=O)CCC)c2OC(C)=O)C1=O` (stereo unspecified), the Activity was determined as 43% in assay [5], 5% in [1] and 0% in [2]. Moreover, the LD90 in assay [4] was 20.7 µM. The LC50 in assay [4] was found to be 14.9 µM.
For the compound `O=C(Nc1ccc([N+](=O)[O-])cc1Cl)c1cc(Cl)ccc1O` [NICLOSAMIDE], the LC50 in assay [6], in [7] and in assay [8] was no more than 0.5 µg/mL throughout.
Consider `CC/C=C(\OC(C)=O)C1=C(OC(C)=O)C(C)(CC=C(C)C)C(OC(C)=O)=C(Cc2c(OC)cc(OC(C)=O)c(C(=O)CCCCC)c2OC(C)=O)C1=O` (stereo unspecified), for which the Activity was determined as 81% in [9]; 24% in [10]; 0% in [5]; 0% in assay [1]; 0% in assay [2]. The compound also showed an LD90 in assay [4] of 58.4 µM. Also, the LC50 in assay [4] was found to be 40.6 µM.
Turning to `CCCCCC(=O)c1c(O)cc(OC)c(CC2=C(O)C(C)(CC=C(C)C)C(O)=C(C(=O)CCC)C2=O)c1O` (stereo unspecified), the Activity in assay [1] worked out at 100%. In addition, the Activity in [2] came to 57%. Moreover, the Activity in assay [3] came out at 10%. In [4], the LD90 stood at 2.6 µM, the LD100 result is “<=5 ppm” and the LC50 was found to be 1.8 µM.

The values above are taken from ChEMBL document CHEMBL1151829, “Molluscicidal Phloroglucinols from the Fern Elaphoglossum piloselloides” (2009).
